Data reported in ChEMBL document CHEMBL2321773, “Colloidal aggregation causes inhibition of G protein-coupled receptors” (J Med Chem, 2013).
The source made the active and inactive calls. The rule behind the calls is not given here.

Assays:
[1] = biological target: T1, C-C chemokine receptor type 4 (Homo sapiens) (UniProt P51679); assay: (§1) Inhibition of CCL22-stimulated CCR4 in human HTLA cells pre-incubated for 20 mins with centrifuged compound solution measured on day 4 by beta arrestin-recruitment mediated luciferase reporter gene assay; assay type: cell-based
T1 sequence (whole entry): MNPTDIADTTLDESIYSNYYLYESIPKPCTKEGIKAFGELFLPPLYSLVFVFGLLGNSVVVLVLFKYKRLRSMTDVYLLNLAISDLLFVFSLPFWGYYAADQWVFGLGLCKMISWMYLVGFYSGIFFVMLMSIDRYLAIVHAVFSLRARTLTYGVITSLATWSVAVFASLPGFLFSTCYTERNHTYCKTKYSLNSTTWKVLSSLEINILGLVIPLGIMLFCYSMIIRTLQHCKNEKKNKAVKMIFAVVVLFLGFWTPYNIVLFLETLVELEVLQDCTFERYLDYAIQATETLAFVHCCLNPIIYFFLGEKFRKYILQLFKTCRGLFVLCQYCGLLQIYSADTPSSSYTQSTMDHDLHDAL
Procedure, shortened: (§2)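 HTLA cells (stable β-arrestin2-TEV protease fusion, tTA-dependent firefly luciferase) transfected by CaPO4 with receptor-V2-tTA construct; next day plated 20 000 cells/well in 1% dialyzed FBS; day 3 serum-free DMEM; compound 0.001 nM–100 μM final in HBSS/20 mM HEPES pH 7.4 for 20 min, then 1 μM agonist overnight, 37 °C; day 4 luminescence after Bright-Glo 30 min; normalized to vehicle and reference; sigmoidal fit.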

[2] = biological target: T2, Vasopressin V2 receptor (Homo sapiens, UniProt P30518); assay: Inhibition of vasopressin-stimulated vasopressin V2 receptor in human HTLA cells pre-incubated for 20 mins with Tween-80-treated compound solution measured on day 4 by beta arrestin-recruitment mediated luciferase reporter gene assay; assay type: cell-based
T2 sequence (P30518 whole entry): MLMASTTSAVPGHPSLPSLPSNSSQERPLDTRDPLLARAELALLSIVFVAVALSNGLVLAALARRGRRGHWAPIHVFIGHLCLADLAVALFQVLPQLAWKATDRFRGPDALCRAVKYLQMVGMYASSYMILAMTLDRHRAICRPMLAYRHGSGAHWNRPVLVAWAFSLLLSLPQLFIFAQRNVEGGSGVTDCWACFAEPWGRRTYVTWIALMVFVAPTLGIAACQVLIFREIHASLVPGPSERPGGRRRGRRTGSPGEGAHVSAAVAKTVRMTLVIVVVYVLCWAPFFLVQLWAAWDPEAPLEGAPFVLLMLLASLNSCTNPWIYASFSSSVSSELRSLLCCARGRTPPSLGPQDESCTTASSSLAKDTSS
Procedure, shortened: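 Transfected HTLA β-arrestin/tTA-luciferase reporter cells were kept serum-free on day 3 and given compound (0.001 nM–100 μM final, pH 7.4 HEPES-HBSS buffer) for 20 min. They were then stimulated with 1 μM vasopressin overnight at 37 °C. Media was removed before day-4 luciferase read; normalized to vehicle/reference, sigmoidal regression.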

[3] = biological target: T3, C-C chemokine receptor type 4 (Homo sapiens, UniProt P51679); assay: Inverse agonist activity at CCR4 in human HTLA cells assessed as depression of basal activity incubated for 20 mins by beta arrestin-recruitment mediated luciferase reporter gene assay in absence of CCL22; assay type: cell-based
T3 sequence (P51679 whole entry): T1 sequence (whole entry)
Procedure, shortened: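 β-Arrestin recruitment luciferase reporter in transfected HTLA cells without CCL22 agonist. Compounds ranged 0.001 nM to 100 μM final in HBSS/HEPES pH 7.4 buffer, with 20 min exposure in serum-free DMEM. Luminescence read on day 4.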

[4] = biological target: T2, Vasopressin V2 receptor; assay: Inhibition of vasopressin V2 receptor (unknown origin) assessed as change in intracellular calcium levels treated with centrifuged compound solution by fluorometric analysis; assay type: functional, cell-based
[5] = biological target: T2, Vasopressin V2 receptor; assay: Inhibition of vasopressin V2 receptor (unknown origin) assessed as change in intracellular calcium levels incubated with compound treated with Tween-80 by fluorometric analysis; assay type: functional, cell-based
[6] = biological target: T4, Cruzipain (Trypanosoma cruzi, UniProt P25779); assay: Inhibition of Trypanosoma cruzi cruzaine using Z-Phe-Arg-aminomethylcoumarin as substrate incubated for 5 mins by spectrofluorimetric analysis in presence of Tween-80
T4 sequence (P25779 whole entry): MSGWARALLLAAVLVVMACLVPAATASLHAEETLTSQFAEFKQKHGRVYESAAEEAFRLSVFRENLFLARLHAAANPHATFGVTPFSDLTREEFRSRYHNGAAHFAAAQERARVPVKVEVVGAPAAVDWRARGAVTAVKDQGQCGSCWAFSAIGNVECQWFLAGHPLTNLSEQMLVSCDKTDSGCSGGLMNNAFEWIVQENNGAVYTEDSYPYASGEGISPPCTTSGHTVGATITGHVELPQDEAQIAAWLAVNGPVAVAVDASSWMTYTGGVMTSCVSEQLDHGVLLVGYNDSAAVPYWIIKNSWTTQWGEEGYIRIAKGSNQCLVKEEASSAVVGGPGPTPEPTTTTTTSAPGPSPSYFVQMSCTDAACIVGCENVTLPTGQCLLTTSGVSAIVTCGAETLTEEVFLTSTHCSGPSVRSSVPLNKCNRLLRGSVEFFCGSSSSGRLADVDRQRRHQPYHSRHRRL
Procedure, shortened: (§3)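 Cruzain at 0.4 nM final in 0.1 M sodium acetate pH 5.5 with 5 mM DTT and 1% DMSO. Compound preincubated with enzyme for 5 min, then 2.5 μM Z-FR-AMC added. Fluorescence increase (ex 355/em 460 nm) monitored for 5 min. Duplicate wells, two separate experiments. IC50 from variable-slope sigmoidal fit.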

[7] = biological target: T4, Cruzipain; assay: Inhibition of Trypanosoma cruzi cruzaine using Z-Phe-Arg-aminomethylcoumarin as substrate incubated for 5 mins by spectrofluorimetric analysis in absence of Tween-80; procedure, shortened: as §3
[8] = Inhibition of AmpC beta lactamase (unknown origin) incubated for 5 mins by UV-Vis spectrophotometric analysis in presence of Triton X-100
[9] = Inhibition of AmpC beta lactamase (unknown origin) incubated for 5 mins by UV-Vis spectrophotometric analysis in absence of Triton X-100
[10] = biological target: T3, C-C chemokine receptor type 4; assay: as §1; assay type: cell-based; procedure, shortened: as §2
[11] = biological target: T3, C-C chemokine receptor type 4; assay: Inhibition of CCL22-stimulated CCR4 in human HTLA cells pre-incubated for 20 mins measured on day 4 by beta arrestin-recruitment mediated luciferase reporter gene assay
[12] = biological target: T2, Vasopressin V2 receptor; assay: Inhibition of vasopressin-stimulated vasopressin V2 receptor in human HTLA cells pre-incubated for 20 mins measured on day 4 by beta arrestin-recruitment mediated luciferase reporter gene assay; assay type: cell-based
[13] = biological target: T2, Vasopressin V2 receptor; assay: Inhibition of vasopressin-stimulated vasopressin V2 receptor in human HTLA cells pre-incubated for 20 mins with centrifuged compound solution measured on day 4 by beta arrestin-recruitment mediated luciferase reporter gene assay
[14] = biological target: T3, C-C chemokine receptor type 4; assay: Inhibition of CCL22-stimulated CCR4 in human HTLA cells pre-incubated for 20 mins with Tween-80-treated compound solution measured on day 4 by beta arrestin-recruitment mediated luciferase reporter gene assay
[15] = biological target: T5, C-X-C chemokine receptor type 1 (Homo sapiens) (UniProt P25024); assay: Inhibition of CX3CL1-stimulated CX3CR1 in human HTLA cells pre-incubated for 20 mins with centrifuged compound solution measured on day 4 by beta arrestin-recruitment mediated luciferase reporter gene assay
T5 sequence (whole entry): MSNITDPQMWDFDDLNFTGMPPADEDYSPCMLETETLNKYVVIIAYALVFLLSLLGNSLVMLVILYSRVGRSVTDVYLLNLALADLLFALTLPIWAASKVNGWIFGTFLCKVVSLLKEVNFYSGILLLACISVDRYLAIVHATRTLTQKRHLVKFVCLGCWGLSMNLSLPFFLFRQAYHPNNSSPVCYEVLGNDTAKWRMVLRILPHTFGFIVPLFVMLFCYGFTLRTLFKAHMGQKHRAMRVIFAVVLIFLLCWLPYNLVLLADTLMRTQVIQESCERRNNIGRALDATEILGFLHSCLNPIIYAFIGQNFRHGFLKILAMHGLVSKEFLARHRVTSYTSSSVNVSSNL

[16] = Inhibition of AmpC beta lactamase (unknown origin) at 10 uM incubated for 5 mins
Procedure, shortened: (§4)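 AmpC β-lactamase (1 nM) in 50 mM potassium phosphate pH 7.0 at room temperature; compound at 10 μM final from 10 mM DMSO stock, with or without 5 min preincubation with 1 μM vasopressin; enzyme incubated with sample 5 min, reaction started with 69 μM CENTA; absorbance change at 405 nm followed 2.5 min; quadruplicate.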

[17] = Inhibition of AmpC beta lactamase (unknown origin) at 10 uM incubated for 5 mins in presence of vasopressin; procedure, shortened: as §4

SMILES | inhibition [1] | inhibition [4] | inhibition [5] | IC50 [6] [µM] | IC50 [7] [µM] | IC50 [8] [µM] | IC50 [9] [µM] | inhibition [15] | further results
Clc1ccccc1C(c1ccccc1)(c1ccccc1)n1ccnc1 [CLOTRIMAZOLE] | inactive | Active | Active |  |  |  |  |  | inhibition [2]: inactive; IC50 [3]: 1.6 µM
O=c1cc(-c2ccc(O)c(O)c2)oc2cc(O)cc(O)c12 [LUTEOLIN] |  |  |  | 156 | 27.3 | > 100 | 21.9 |  | 
O=c1c(-c2ccc(O)cc2)coc2cc(O)cc(O)c12 [GENISTEIN] |  |  |  | > 400 | 82.7 | > 100 | 16.7 |  | 
CCC(C)n1ncn(-c2ccc(N3CCN(c4ccc(OCC5COC(Cn6cncn6)(c6ccc(Cl)cc6Cl)O5)cc4)CC3)cc2)c1=O (stereo not drawn) [ITRACONAZOLE] |  | Active | Active |  |  |  |  |  | IC50 [10]: 7.2 µM; IC50 [2]: 6.31 µM; IC50 [11]: 0.501 µM; IC50 [12]: 0.794 µM; IC50 [13]: 11.9 µM; IC50 [14]: 12.6 µM
O=c1c(O)c(-c2ccc(O)c(O)c2)oc2cc(O)cc(O)c12 |  |  |  |  |  |  |  | inactive | 
O=C1OC(c2cc(I)c(O)c(I)c2)(c2c(I)cc(O)cc2I)c2ccccc21 (stereo not drawn) | inactive | Active | Active |  |  |  |  | inactive | inhibition [16]: 77%; inhibition [17]: 7%
